The full list was thinned out, with hits kept by preference.
Redox H2O2 prof – compounds producing H2O2 with reducing agent – biochemical, NIH compound library profiling, artefact control for MLSCN library redox annotation, primary screen; AID 878, 2007; DTT-dependent redox cycling H2O2, phenol red/HRP absorbance; 100% = 100 µM peroxide control, 0% = buffer; activation, % at 10 µM; 200,000 compounds, 0.03% hits;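 active = activation of at least 50% relative to the plate's high and low controls in the primary single-dose screen; inactive = activation below 50%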;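 note: compound incubated with DTT at 0.8 mM final as the reducing agent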
L major viab – Leishmania major promastigote growth inhibition, primary screen; Leishmania major promastigotes, resazurin fluorescence viability; inhibition, % at 10 µM; 200,000 compounds, 9% hits;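 note: promastigotes grown with compound for 44 hours at 28 °C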
Diaphorase inh – diaphorase inhibitors and chemical oxidizers, primary screen, counter-screen for diaphorase-coupled primary assays, biochemical, uHTS, resorufin fluorescence; diaphorase resazurin-to-resorufin fluorescence, NADH, 16 min; bacterial (C. kluyveri) enzyme, not human; inhibition, % at 20 µM; 190,000 compounds, 0.69% hits; AID 1217, 2008;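 active = primary screen inhibition at 20 µM above a set limit, cut at about 50% in these data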;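 note: plate controls were DMSO with full reaction for no effect and wells lacking NADH for full effect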
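Test system: bacterial diaphorase enzyme (C. kluyveri); Quantity: 0.14 U/mL diaphorase, enzyme working solution; Times: reaction incubation of 16 min at room temperature; Measured by: fluorescence of resorufin formed from resazurin, Ex 544/Em 590 nm; Benchmarks: positive control minus NADH, DMSO neutral control.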
PfG6PD inh – PfG6PD enzyme inhibitors, primary screen, biochemical, fluorescence intensity, uHTS; PfGluPho enzyme, NADPH resazurin-diaphorase fluorescence; inhibition, % at 20 µM; 350,000 compounds, 0.78% hits; AID 504690, 2011;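 active = inhibition reaching at least a set limit at 20 µM in the primary screen, cut at about 59% in these data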;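 note: 0% = DMSO wells with substrate and 100% = DMSO wells lacking glucose-6-phosphate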
G6PDH CS – L. mesenteroides G6PDH inhibitors, counter-screen for G6PDH-coupled screening assays, biochemical, Leuconostoc mesenteroides enzyme | AID 1020, 2008 | Purified L. mesenteroides G6PDH, diaphorase/resazurin coupled fluorescence, 45 min | inhibition, % at 5 µM | 200,000 compounds, 0.12% hits | glucose-6-phosphate dehydrogenase [Leuconostoc mesenteroides]
Diaphorase act – compounds boosting diaphorase resazurin reduction – biochemical, uHTS, resorufin fluorescence, counter-screen for diaphorase-coupled primary assays, primary screen | Diaphorase/resazurin coupled assay, 16 min; hits give high values; 1 = vehicle wells, 0 = NADH-free wells | AID 1229, 2008 | activation factor at 20 µM | 190,000 compounds, 0.005% hits;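 active = diaphorase activity raised at least twofold by the compound at 20 µM; inactive = activation factor below 2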
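Assay system: bacterial diaphorase enzyme (C. kluyveri) / Input: enzyme 0.07 U/mL final / Medium: 50 mM HEPES pH 7.4 with 4.542 mM MgCl2, 0.005% Tween 20 / Doses: single compound dose of 20 µM, 1% DMSO final / Incubation: 16 min enzyme reaction, ambient temperature / Signal: fluorescence, excitation 544 nm and emission 590 nm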
Active calls of the source: *. Cut-off read from the data, not from the text of the source, unless noted: active = inhibition above about 50%; inactive = the rest.

For c1ccc2c(c1)ncn2CCCOc1ccc2c(c1)CCC2 the results were Redox H2O2 prof 0, L major viab 17, Diaphorase inh 12, PfG6PD inh 13, G6PDH CS 5 and Diaphorase act 0.9.
For Cc1ccc(C(=O)CSc2n[nH]c(-c3ccco3)n2)cc1C the results were Redox H2O2 prof 4, L major viab 0, Diaphorase inh 54*, PfG6PD inh 10, G6PDH CS 9 and Diaphorase act 0.5.
`COc1ccc(-c2c[n+]3c4n2CCCCC4=C(c2ccc(Br)cc2)C3)cc1` gave Redox H2O2 prof -1, L major viab 100*, Diaphorase inh -14, PfG6PD inh 9, G6PDH CS 0 and Diaphorase act 1.1.
Screening Cc1ccccc1NC(=O)COC(=O)CNC(=O)c1sc2ccccc2c1Cl returned Redox H2O2 prof 0, L major viab 87*, Diaphorase inh 24, PfG6PD inh -5, G6PDH CS 13 and Diaphorase act 0.8.
O=C(COC(=O)/C=C/c1ccc(OC(F)F)cc1)Nc1ccc2[nH]c(=O)[nH]c2c1 was read as PfG6PD inh 13.
CCCCCCOc1ccc(/C(C)=N/NC2=NCCN2)cc1[N+](=O)[O-] was read as Redox H2O2 prof 0, L major viab 100*, Diaphorase inh -77, PfG6PD inh -6, G6PDH CS 3 and Diaphorase act 1.8.
`CCCCC(=O)OCC(=O)Nc1ccc(SC(F)F)cc1` gave Redox H2O2 prof 0, L major viab 1, Diaphorase inh 0, PfG6PD inh 25, G6PDH CS -2 and Diaphorase act 1.
For CCOC(=O)C1CCN(C(=O)C2CCN(S(=O)(=O)c3cc(Cl)ccc3Cl)CC2)CC1 the results were Redox H2O2 prof 2, L major viab 7, Diaphorase inh 8, PfG6PD inh -1, G6PDH CS 3 and Diaphorase act 0.9.
Screening CCC(=O)N1c2ccc(S(=O)(=O)CCC(=O)N3CCn4c3nc3ccccc34)cc2CC1C (centres undefined) returned Redox H2O2 prof -1, L major viab 79*, Diaphorase inh 21, PfG6PD inh 8, G6PDH CS 4 and Diaphorase act 0.8.
Screening CCC(C)C(NC(N)=O)C(=O)Nc1ccc(C)c(Cl)c1 (centres undefined) returned L major viab 58*, Diaphorase inh 6, PfG6PD inh 7, G6PDH CS 2 and Diaphorase act 0.9.
Screening CCOC(=O)c1ccc(N2CCN(c3ccc(F)cc3)CC2)c(NC(=O)Nc2cccc(OC)c2)c1 returned Redox H2O2 prof -1, L major viab 96*, Diaphorase inh 0, PfG6PD inh 7, G6PDH CS -20 and Diaphorase act 1.
CC(=O)c1ccc(N2CCN(c3ccc(C(N)=O)cc3[N+](=O)[O-])CC2)cc1 was read as Redox H2O2 prof 0, L major viab -7, Diaphorase inh 3, PfG6PD inh 8, G6PDH CS 3 and Diaphorase act 1.
`O=C(c1cnn2c(C(F)F)cc(-c3ccccc3)nc12)N1CCc2ccccc2C1` gave Redox H2O2 prof 0, L major viab 38, Diaphorase inh 22, PfG6PD inh 3, G6PDH CS 16 and Diaphorase act 0.8.
For CCOC(=O)c1ccc(S(=O)(=O)N2CCN(C3CCCC3)CC2)cc1 the results were Redox H2O2 prof 0, L major viab 90*, PfG6PD inh -1 and G6PDH CS 8.
`COc1cc(Cl)ccc1NC(=O)COc1ccccc1C(=O)NN` gave Redox H2O2 prof -2, L major viab 31, Diaphorase inh 25, PfG6PD inh 8, G6PDH CS -5 and Diaphorase act 0.7.
`CCN(CC)S(=O)(=O)c1ccc(Cl)c(C(=O)Nc2cc(C)nn2-c2ccccc2)c1` gave Redox H2O2 prof -1, L major viab 65*, Diaphorase inh -2, PfG6PD inh -6, G6PDH CS 17 and Diaphorase act 1.
For Nc1nc(=S)c2[nH]cnc2[nH]1 the results were PfG6PD inh 34.
CCOc1ccc(N=Nc2ccc(O)c3ncccc23)cc1 was read as PfG6PD inh -5.

Screens as filed in PubChem BioAssay.
